According to PubChem BioAssay:
Records with an inconclusive call do not appear.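 Rule for the calls, unless noted: active = viability at or below 27.92% in each of two runs, the all-compound median minus 4 SD; inconclusive = no clear call, values can overlap the other calls; inactive = the rest.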

What was measured:
[1] = S. cerevisiae growth inhibition in permissive medium (OD615), pilot counter-assay for S. cerevisiae lifespan shortening project, permissive growth control (AID 705;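 active = growth inhibition above 25% in both replicates, a cutoff set 3 SD above the mean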); details: OD615, 24 h, at 10 µM, stronger effect = higher value
In short: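 System: Engineered DeaD yeast | Buffer or medium: SC raffinose/galactose permissive medium | Doses: 10 µM single dose, 0.25% DMSO | Times: 24 h exposure, 30 °C | Measured by: OD615 turbidity read | Read-out: Yeast growth inhibition indicated by reduced 24 h OD615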

[2] = S. cerevisiae growth inhibition in restrictive medium, OD615, pilot screen, restrictive growth control, yeast lifespan reduction project (AID 706;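 active = growth inhibition above a set limit, 3 SD over mean compound inhibition, in both replicates, cut at about 43% in these data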;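 note: modified DeaD lifespan yeast strain shifted to restrictive glucose medium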); details: OD615, 48 h, at 10 µM, stronger effect = higher value
In short: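 Assay system: engineered S. cerevisiae DeaD strain; Buffer or medium: CSMM-D glucose medium; Dosing: 10 µM compound, 0.25% DMSO; Times: cell pre-growth 4 h, compound exposure 48 h, 30 °C; Detection: absorbance (optical density) measured at 615 nm.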

[3] = doxorubicin toxicity protection in MRP-1 cells – H69AR cells, CellTiter-Glo, duplicate, MRP-1 activator project, pilot screen (AID 807;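 active = viability increase at or above a cutoff of the median across tested compounds plus 3 SD, cut at about 8.5% in these data, passing the limit was not always enough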;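 note: compound pretreatment 18-22 h then 72 h combined with doxorubicin; 0% = doxorubicin alone and 100% = vehicle without doxorubicin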); details: H69AR viability with doxorubicin, CellTiter-Glo luminescence; at 10 µM; stronger effect = higher value
[4] = viability of HCT116 without oncogenic beta-catenin – human colon tumor cells, pilot screen (AID 823;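 active = cell viability at or below a set limit in both duplicate runs, the limit being the all-compound median minus 4 SD, cut at about 23% in these data, passing the limit was not always enough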;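 note: 0% = wells killed by 20 µM Hyamine and 100% = untreated DMSO cell wells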); details: HCT116 beta-catenin knockout viability, CellTiter-Glo, 60 h; at 10 µM; stronger effect = lower value
[5] = viability of PTEN-null HCT116 cells – cell-based, HCT116 clonal line, CellTiter-Glo, pilot screen (AID 824); details: HCT116 PTEN-deleted viability, 60 h, at 10 µM, stronger effect = lower value;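 note: 0% = 20 µM Hyamine control and 100% = vehicle cell control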
[6] = RAM pathway blockade in budding yeast – dse1pr::URA3 reporter, 5-FOA selection, pilot screen (AID 869;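 active = inhibition over a set limit, the all-compound mean plus 3 SD, in both replicate runs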;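 note: 0% = DMSO wells with no growth and 100% = 10 µM 1-NA-PP1 with full growth; RAM network block rescues cells from 5-FOA so hits raise OD615 growth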); details: S. cerevisiae dse1pr::URA3 5-FOA growth, OD615, 2 d; at 10 µM; stronger effect = higher value; strain carries analog-sensitive mutant Cbk1 kinase
[7] = RAM signaling pathway blockade in yeast – S. cerevisiae, Pdr1DBD-CYC8 efflux-inhibited sensitized strain, primary screen (AID 1298;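 active = RAM network inhibition above 8.4% in each of two replicates, 3 SD over the compound average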;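 note: 0% = DMSO untreated cells without growth and 100% = 10 µM 1-NA-PP1 full growth; higher means more yeast growth rescued from 5-FOA killing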); details: S. cerevisiae cbk1-as DSE1-URA3 strain, 5-FOA growth OD615, 2 d; at 50 µM; stronger effect = higher value

COCC(=O)Nc1cc(C)c2c(=O)oc3ccccc3c2n1
inactive: growth inhibition [1] 1.37% | growth inhibition [2] 5.79% | viability increase [3] -1.64% | viability [4] 96% | viability [5] 94% | inhibition [6] -0.92% | RAM network inhibition [7] 2.67%

O=C(NC1CCN(C(=O)N2c3ccccc3Sc3ccccc32)CC1)c1ccco1
inactive: growth inhibition [1] -3.83% | growth inhibition [2] -13.8% | viability increase [3] -3.6% | viability [4] 65.1% | viability [5] 59.7% | inhibition [6] -0.48% | RAM network inhibition [7] 4.1%

Cc1nc(N2CCN(C(=O)c3ccco3)CC2)c2c3c(sc2n1)CCC3
inactive: growth inhibition [1] -10.5% | growth inhibition [2] 5.55% | viability increase [3] -1.12% | viability [4] 79.8% | viability [5] 83% | inhibition [6] 1.16% | RAM network inhibition [7] 5%

Nc1c(C(=O)CCC(=O)O)oc2ccc(Cl)cc12
inactive: growth inhibition [1] 5.78% | growth inhibition [2] -0.24% | viability increase [3] -2.01% | viability [4] 100% | viability [5] 99.4% | inhibition [6] 0.635% | RAM network inhibition [7] 5.46%

CN(C)c1nc2c(c(=O)[nH]c(=O)n2C)n1Cc1ccc(F)cc1
inactive: growth inhibition [1] -2.72% | growth inhibition [2] 6.59% | viability increase [3] -0.31% | viability [4] 107% | viability [5] 100% | inhibition [6] 1.74% | RAM network inhibition [7] 2.1%

COc1cccc(C2CC(c3ccc(Cl)cc3)Nc3nc(N)nn32)c1 (stereo unspecified)
inactive: growth inhibition [1] 4.02% | growth inhibition [2] 11.4% | viability increase [3] 3.49% | viability [4] 91.4% | viability [5] 83% | inhibition [6] 1.92% | RAM network inhibition [7] 6.11%

COc1ccc(NS(=O)(=O)c2ccc(OC)c(OC)c2)cc1OC
inactive: growth inhibition [1] -7.13% | growth inhibition [2] 4.59% | viability increase [3] 0.52% | viability [4] 92% | viability [5] 90.7% | inhibition [6] 0.335% | RAM network inhibition [7] 0%

O=C(CN1CCN(c2ccccc2F)CC1)c1ccc2cc[nH]c2c1
inactive: growth inhibition [1] -12.6% | growth inhibition [2] -6.94% | viability increase [3] -4.1% | viability [4] 100% | viability [5] 84.7% | inhibition [6] 2.02% | RAM network inhibition [7] 0.99%

c1ccc(CN2CCN(c3nc4ccccc4n4cnnc34)CC2)cc1
inactive: growth inhibition [1] -4.76% | growth inhibition [2] -16.2% | viability increase [3] -1.7% | viability [4] 94.8% | viability [5] 86% | inhibition [6] 0.625% | RAM network inhibition [7] 2.12%

COc1cccc(N2C(=O)Nc3ccccc3C2(O)C(=O)NCc2ccc3c(c2)OCO3)c1 (stereo unspecified)
inactive: growth inhibition [1] -11.5% | growth inhibition [2] -8.59% | viability increase [3] -0.4% | viability [4] 95.9% | viability [5] 99.7% | inhibition [6] 0.51% | RAM network inhibition [7] 9.22%

CCOc1ccc(N(C(C)C(=O)Nc2ccc(OC)cc2)S(C)(=O)=O)cc1 (stereo unspecified)
inactive: growth inhibition [1] -10.2% | growth inhibition [2] -1.65% | viability increase [3] 0.78% | viability [4] 103% | viability [5] 90.2% | inhibition [6] 1% | RAM network inhibition [7] 3.17%

Cc1sc2nc(SCC(=O)OC(C)C)n(C)c(=O)c2c1C
inactive: growth inhibition [1] -2.81% | growth inhibition [2] 31.4% | viability increase [3] -1.84% | viability [4] 105% | viability [5] 94.8% | inhibition [6] 2.59% | RAM network inhibition [7] 2.75%

CCOc1cccc(=O)c2c(C)n(CC3CCCO3)c(C)c12 (stereo unspecified)
inactive: growth inhibition [1] -3.19% | growth inhibition [2] -1.17% | viability increase [3] -2.8% | viability [4] 92.5% | viability [5] 90.4% | inhibition [6] 0.73% | RAM network inhibition [7] -1.39%

Cn1cnnc1SCC(=O)c1ccc2c(c1)CCCC2
inactive: growth inhibition [1] -1.79% | growth inhibition [2] 12.5% | viability increase [3] -1.07% | viability [4] 105% | viability [5] 96.6% | inhibition [6] 0.17% | RAM network inhibition [7] 4.35%

COc1cccc(C(=O)N2CCSC2=S)c1
inactive: growth inhibition [1] -10.4% | growth inhibition [2] 3.34% | viability increase [3] -0.12% | viability [4] 97% | viability [5] 97.5% | inhibition [6] 0% | RAM network inhibition [7] -1.3%

O=C(C1CC(c2ccc(F)cc2)=NO1)N1CCN(c2ccccc2)CC1 (stereo unspecified)
inactive: growth inhibition [1] 1.07% | growth inhibition [2] -3.47% | viability increase [3] -0.13% | viability [4] 99.1% | viability [5] 95.6% | inhibition [6] 1.23% | RAM network inhibition [7] 3.67%

CCN(CC)Cc1c[nH]c2c(C(=O)OC)cccc12
inactive: growth inhibition [1] -11.4% | growth inhibition [2] -23.5% | viability increase [3] -4.51% | viability [4] 101% | viability [5] 94.9% | inhibition [6] 2% | RAM network inhibition [7] -1.31%

CCOC(=O)N1CCC(NC(=O)C2CCCN(Cc3nc(-c4cccc(Cl)c4)oc3C)C2)CC1 (stereo unspecified)
inactive: growth inhibition [1] -13.4% | growth inhibition [2] -23.4% | viability increase [3] -5.39% | viability [4] 40.4% | viability [5] 49.5% | inhibition [6] 0.715% | RAM network inhibition [7] 3.95%
